The values below come from ChEMBL document CHEMBL2311513, “Fragment growing and linking lead to novel nanomolar lactate dehydrogenase inhibitors” (J Med Chem, 2013).

Each structure is given as a SMILES string. Calls of active or inactive are those of the source. The rule behind the calls is not given here.

The target of one assay is T1, L-lactate dehydrogenase A chain (Homo sapiens, UniProt P00338). The assay can be described thus: Binding affinity to human LDH-A by surface plasmon resonance analysis. Put shortly:
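Human LDH-A amine-coupled to a CM5 chip (~13000 RU), carbonic anhydrase II as reference surface. Running buffer 10 mM HEPES, 150 mM NaCl, 3% DMSO. Compounds injected as 2-fold dilution series, top 1 mM, at 20 °C. Equilibrium and kinetic responses fitted to a 1:1 binding model to give Kd.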
On the technique in general: In SPR one partner is held on a chip, and binding of the other changes the refractive index at the surface.
For orientation: Kd means the constant that tells how readily two partners part at equilibrium. As to `COc1cc(OCC(O)CO)c(Cl)cc1NC(=O)CSc1ccc(C(=O)O)cn1` (stereo unspecified), binding was put at a Kd of 360 µM.

Turning to `COc1cc(OCCCNC(=O)COc2cc(F)cc(-c3ccc(C(=O)O)cn3)c2)c(Cl)cc1NC(=O)CSc1ccc(C(=O)O)cn1`, the Kd worked out at 0.175 µM. This Kd is about 2100-fold lower than that of the compound before.

As to `COc1cc(OCCCOCCCOc2cc(F)cc(-c3ccc(C(=O)O)cn3)c2)c(Cl)cc1NC(=O)CSc1ccc(C(=O)O)cn1`, the dissociation constant Kd was 0.85 µM.

For the compound `COc1cc(OC[C@@H](O)[C@@H](O)[C@H](O)[C@H](O)CNc2cc(F)cc(-c3ccccn3)c2)c(Cl)cc1NC(=O)CSc1ccc(C(=O)O)cn1`, the Kd came out at 2.95 µM.

Turning to `COc1cc(OC[C@@H](O)[C@@H](O)[C@H](O)[C@H](O)CNc2cc(F)cc(-c3ccc(C(=O)O)cn3)c2)c(Cl)cc1NC(=O)CSc1ccccn1`, the dissociation constant Kd stood at 0.222 µM.

As for `O=C(O)c1ccc(-c2ccccc2)nc1`, the Kd was determined as 2300 µM.

For `COc1ccc(Cl)cc1NC(=O)CSc1ccc(C(=O)O)cn1`, binding was put at a Kd of 137 µM.

Compound `O=C(O)COc1cc(F)cc(-c2ccc(C(=O)O)cn2)c1` came in with a Kd of 1300 µM.

As to `COc1cc(OC[C@@H](O)[C@@H](O)[C@H](O)[C@H](O)CNc2cc(F)cc(-c3ccc(C(=O)O)cn3)c2)c(Cl)cc1NC(=O)CSc1ccc(C(=O)O)cn1`, the equilibrium dissociation constant (Kd) came out at 0.019 µM.

`COc1cc(OC[C@H](O)[C@H](O)[C@@H](O)[C@@H](O)COc2cc(F)cc(-c3ccc(C(=O)O)cn3)c2)c(Cl)cc1NC(=O)CSc1ccc(C(=O)O)cn1` registered a Kd of 12 µM. Against the preceding compound, the Kd is about 630-fold higher.

The compound `COc1cc(OC[C@@H](O)[C@@H](O)[C@H](O)[C@H](O)COc2cc(F)cc(-c3ccc(C(=O)O)cn3)c2)c(Cl)cc1NC(=O)CSc1ccc(C(=O)O)cn1` registered a Kd of 0.068 µM.

The target in a further assay is T1, L-lactate dehydrogenase A chain. The assay can be described thus: Inhibition of LDH-A in human Ramos cells assessed as cellular lactate level at 200 uM after 4 hrs. The class given is cell-based. In a few lines:
(§1)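 Supernatant sampled after 1 and 4 h. Extracellular lactate measured by a two-step lactate assay, both times within the linear range. Lactate expressed relative to vehicle, from a representative experiment.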
As to `COC(=O)c1ccc(SCC(=O)Nc2cc(Cl)c(OC[C@@H](O)[C@@H](O)[C@H](O)[C@H](O)CNc3cc(F)cc(-c4ccc(C(=O)OC)cn4)c3)cc2OC)nc1`, the inhibition entry is “inactive”.

Turning to `COc1cc(OC[C@@H](O)[C@@H](O)[C@H](O)[C@H](O)CNc2cc(F)cc(-c3ccccn3)c2)c(Cl)cc1NC(=O)CSc1ccc(C(=O)O)cn1`, the lactate level (% of vehicle) was determined as 35%.

Regarding `COc1cc(OC[C@@H](O)[C@@H](O)[C@H](O)[C@H](O)CNc2cc(F)cc(-c3ccc(C(=O)O)cn3)c2)c(Cl)cc1NC(=O)CSc1ccccn1`, the lactate level (% of vehicle) was 61%.

On to `COc1cc(OC[C@@H](O)[C@@H](O)[C@H](O)[C@H](O)CNc2cc(F)cc(-c3ccc(C(=O)O)cn3)c2)c(Cl)cc1NC(=O)CSc1ccc(C(=O)O)cn1`, for which the lactate level (% of vehicle) was determined as 68%.

The next assay has the same target. The assay can be described thus: Inhibition of LDH-A (unknown origin) in presence of 0.1% Triton.
One may read the IC50 as the concentration needed to halve the response being measured. On to `COc1cc(OC[C@@H](O)[C@@H](O)[C@H](O)[C@H](O)COc2cc(F)cc(-c3ccc(C(=O)O)cn3)c2)c(Cl)cc1NC(=O)CSc1ccc(C(=O)O)cn1`, for which the concentration for half-maximal inhibition (IC50) was 0.325 µM.

A further assay has the same target. Put plainly: Inhibition of LDH-A in human Ramos cells assessed as cellular lactate level at 200 uM after 1 hr. The class given is cell-based. Put shortly:
as §1
On to `COC(=O)c1ccc(SCC(=O)Nc2cc(Cl)c(OC[C@@H](O)[C@@H](O)[C@H](O)[C@H](O)CNc3cc(F)cc(-c4ccc(C(=O)OC)cn4)c3)cc2OC)nc1`, for which the inhibition entry is “inactive”.

For the compound `COc1cc(OC[C@@H](O)[C@@H](O)[C@H](O)[C@H](O)CNc2cc(F)cc(-c3ccccn3)c2)c(Cl)cc1NC(=O)CSc1ccc(C(=O)O)cn1`, the lactate level (% of vehicle) was 17%.

In the case of `COc1cc(OC[C@@H](O)[C@@H](O)[C@H](O)[C@H](O)CNc2cc(F)cc(-c3ccc(C(=O)O)cn3)c2)c(Cl)cc1NC(=O)CSc1ccccn1`, the lactate level (% of vehicle) is 21%.

Take `COc1cc(OC[C@@H](O)[C@@H](O)[C@H](O)[C@H](O)CNc2cc(F)cc(-c3ccc(C(=O)O)cn3)c2)c(Cl)cc1NC(=O)CSc1ccc(C(=O)O)cn1`: the lactate level (% of vehicle) worked out at 56%.

The target is the same in a further assay. The assay can be described thus: Inhibition of LDH-A (unknown origin) up to 1 mM in presence of 0.1% Triton.
`O=C(O)CN1C(=O)/C(=C/c2ccc(O)c(O)c2)SC1=S`: the inhibition entry is “inactive”.

As to `O=C(CCCCN1C(=O)/C(=C/c2ccc(O)c(O)c2)SC1=S)NCc1ccc(Cl)c(Cl)c1`, the inhibition entry is “inactive”.

The target is the same in another assay. The assay can be described thus: Inhibition of LDH-A (unknown origin) in absence of 0.1% Triton.
For `COc1cc(OC[C@@H](O)[C@@H](O)[C@H](O)[C@H](O)COc2cc(F)cc(-c3ccc(C(=O)O)cn3)c2)c(Cl)cc1NC(=O)CSc1ccc(C(=O)O)cn1`, half-maximal inhibition (IC50) required 0.22 µM.

Another assay shares this target. The assay can be described thus: Inhibition of LDH-A (unknown origin) by enzyme assay.
Take `COc1cc(OCC(O)CO)c(Cl)cc1NC(=O)CSc1ccc(C(=O)O)cn1` (stereo unspecified): the 50% inhibitory concentration (IC50) worked out at 342 µM.

On to `COC(=O)c1ccc(SCC(=O)Nc2cc(Cl)c(OC[C@@H](O)[C@@H](O)[C@H](O)[C@H](O)CNc3cc(F)cc(-c4ccc(C(=O)OC)cn4)c3)cc2OC)nc1`, for which the IC50 was > 10000 µM.

Regarding `COc1cc(OCCCNC(=O)COc2cc(F)cc(-c3ccc(C(=O)O)cn3)c2)c(Cl)cc1NC(=O)CSc1ccc(C(=O)O)cn1`, it took 2.4 µM to reach half-maximal inhibition (IC50).

In turn, `COc1cc(OCCCOCCCOc2cc(F)cc(-c3ccc(C(=O)O)cn3)c2)c(Cl)cc1NC(=O)CSc1ccc(C(=O)O)cn1` registered an IC50 of 59 µM.

In turn, `Nc1cc(F)cc(-c2ccc(C(=O)O)cn2)c1` yielded an IC50 of 1300 µM.

As to `COc1cc(OC[C@@H](O)[C@@H](O)[C@H](O)[C@H](O)CNc2cc(F)cc(-c3ccccn3)c2)c(Cl)cc1NC(=O)CSc1ccc(C(=O)O)cn1`, 13 µM corresponded to half-maximal inhibition (IC50).

Compound `COc1cc(OC[C@@H](O)[C@@H](O)[C@H](O)[C@H](O)CNc2cc(F)cc(-c3ccc(C(=O)O)cn3)c2)c(Cl)cc1NC(=O)CSc1ccccn1` came in with an IC50 of 2.4 µM.

Take `O=C(O)c1ccc(-c2ccccc2)nc1`: the IC50 is > 2000 µM.

`COc1ccc(Cl)cc1NC(=O)CSc1ccc(C(=O)O)cn1`: the midpoint of inhibition, the IC50, lay at 770 µM.

Compound `O=C(O)COc1cc(F)cc(-c2ccc(C(=O)O)cn2)c1` yielded an IC50 of 2200 µM.

For the compound `COc1cc(OC[C@@H](O)[C@@H](O)[C@H](O)[C@H](O)CNc2cc(F)cc(-c3ccc(C(=O)O)cn3)c2)c(Cl)cc1NC(=O)CSc1ccc(C(=O)O)cn1`, half-maximal inhibition (IC50) required 0.12 µM.

`COc1cc(OC[C@H](O)[C@H](O)[C@@H](O)[C@@H](O)COc2cc(F)cc(-c3ccc(C(=O)O)cn3)c2)c(Cl)cc1NC(=O)CSc1ccc(C(=O)O)cn1` gave an IC50 of 15.2 µM.

As for `COc1cc(OC[C@@H](O)[C@@H](O)[C@H](O)[C@H](O)COc2cc(F)cc(-c3ccc(C(=O)O)cn3)c2)c(Cl)cc1NC(=O)CSc1ccc(C(=O)O)cn1`, inhibition was half-maximal at 0.44 µM (IC50).
